# According to ChEMBL document CHEMBL1138502, “Discovery and biological evaluation of novel cyanoguanidine P2X(7) antagonists with analgesic activity in a rat model of neuropathic pain” (J Med Chem, 2009):
# Calls of active or inactive are those of the source. No cut-off for these calls is given here.
# Experiments:
# Rattus norvegicus [1] = test: Antinociceptive activity in ip dosed rat L5-L6 spinal nerve ligation model of neuropathic pain assessed as reduction in tactile allodynia; type: functional; set-up: Activity: scale not given: the % may be the effect or the level left; details: for ED50: Rattus norvegicus, Spinal nerve, ip
# In short: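 Intraperitoneal dosing in rats with L5-L6 spinal nerve ligation (Chung model). Tactile allodynia was measured by von Frey testing. ED50 in µmol/kg and maximum efficacy (%) are the mean of six animals.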
# [2] = molecular target: T1, P2X purinoceptor 3 (Homo sapiens) (UniProt P56373); test: Activity at P2X3 receptor up to 10 uM
# T1 sequence (whole entry): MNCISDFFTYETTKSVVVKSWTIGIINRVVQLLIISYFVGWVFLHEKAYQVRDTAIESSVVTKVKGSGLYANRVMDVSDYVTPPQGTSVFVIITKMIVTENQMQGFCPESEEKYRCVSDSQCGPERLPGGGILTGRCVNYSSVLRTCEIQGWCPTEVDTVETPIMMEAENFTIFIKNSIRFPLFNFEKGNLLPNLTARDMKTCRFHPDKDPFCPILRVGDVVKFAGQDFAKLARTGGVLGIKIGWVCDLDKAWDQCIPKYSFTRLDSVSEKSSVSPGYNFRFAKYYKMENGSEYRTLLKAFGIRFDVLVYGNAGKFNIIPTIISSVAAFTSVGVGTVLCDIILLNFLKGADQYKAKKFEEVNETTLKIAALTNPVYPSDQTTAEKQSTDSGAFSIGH
# [3] = molecular target: P2Y purinoceptor 2 (Homo sapiens) (UniProt P41231); test: Activity at P2Y2 receptor up to 10 uM
# [4] = molecular target: T2, P2X purinoceptor 4 (Homo sapiens) (UniProt Q99571); test: Activity at P2X4 receptor up to 10 uM
# T2 sequence (whole entry): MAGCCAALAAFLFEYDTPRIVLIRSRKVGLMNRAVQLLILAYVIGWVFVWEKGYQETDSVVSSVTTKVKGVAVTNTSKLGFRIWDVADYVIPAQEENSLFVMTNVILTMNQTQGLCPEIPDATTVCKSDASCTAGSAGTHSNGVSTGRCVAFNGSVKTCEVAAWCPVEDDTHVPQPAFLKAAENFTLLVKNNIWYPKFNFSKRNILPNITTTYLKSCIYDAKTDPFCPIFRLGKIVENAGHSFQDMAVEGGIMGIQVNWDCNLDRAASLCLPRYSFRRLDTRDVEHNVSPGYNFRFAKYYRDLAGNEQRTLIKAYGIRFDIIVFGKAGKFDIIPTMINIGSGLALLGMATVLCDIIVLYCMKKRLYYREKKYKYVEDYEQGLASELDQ
# P2X purinoceptor 7 [5] = molecular target: T3, P2X purinoceptor 7 (Homo sapiens, UniProt Q99572); test: Antagonist activity at human cloned P2X7 receptor expressed in HEK293 cells assessed as inhibition of calcium flux by FLIPR assay; type: functional, cell-based
# T3 sequence (Q99572 whole entry): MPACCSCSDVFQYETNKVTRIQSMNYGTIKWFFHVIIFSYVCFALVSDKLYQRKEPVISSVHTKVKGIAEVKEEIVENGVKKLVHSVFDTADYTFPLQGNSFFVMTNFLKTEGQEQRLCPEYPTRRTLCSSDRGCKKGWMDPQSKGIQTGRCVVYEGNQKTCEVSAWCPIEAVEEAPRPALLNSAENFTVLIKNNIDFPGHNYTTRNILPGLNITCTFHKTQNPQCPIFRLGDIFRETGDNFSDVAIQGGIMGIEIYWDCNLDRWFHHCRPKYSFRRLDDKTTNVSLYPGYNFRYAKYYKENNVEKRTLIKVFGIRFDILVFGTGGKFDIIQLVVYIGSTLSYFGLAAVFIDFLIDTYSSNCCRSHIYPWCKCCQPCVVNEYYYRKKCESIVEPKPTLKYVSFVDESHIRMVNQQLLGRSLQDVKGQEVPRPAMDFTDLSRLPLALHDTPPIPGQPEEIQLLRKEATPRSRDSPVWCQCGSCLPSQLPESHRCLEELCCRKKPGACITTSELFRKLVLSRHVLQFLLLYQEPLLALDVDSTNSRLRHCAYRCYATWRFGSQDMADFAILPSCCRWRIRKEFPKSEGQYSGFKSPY
# In short: (§1)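 Calcium influx read on a fluorometric imaging plate reader with Fluo-4 as the calcium-sensing dye. The P2X7 agonist was benzoylbenzoic ATP (BzATP). pIC50 values are the mean of two experiments unless otherwise indicated; some values are the mean of more than two experiments, with standard deviation shown.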
# [6] = Bioavailability in rat at 10 umol/kg, ip; type: ADME, organism-based; details: in vivo
# P2X purinoceptor 7 [7] = molecular target: T4, P2X purinoceptor 7 (Rattus norvegicus, UniProt Q64663); test: Antagonist activity at rat cloned P2X7 receptor expressed in HEK293 cells assessed as inhibition of calcium flux by FLIPR assay; type: functional, cell-based; in short: as §1
# T4 sequence (Q64663 whole entry): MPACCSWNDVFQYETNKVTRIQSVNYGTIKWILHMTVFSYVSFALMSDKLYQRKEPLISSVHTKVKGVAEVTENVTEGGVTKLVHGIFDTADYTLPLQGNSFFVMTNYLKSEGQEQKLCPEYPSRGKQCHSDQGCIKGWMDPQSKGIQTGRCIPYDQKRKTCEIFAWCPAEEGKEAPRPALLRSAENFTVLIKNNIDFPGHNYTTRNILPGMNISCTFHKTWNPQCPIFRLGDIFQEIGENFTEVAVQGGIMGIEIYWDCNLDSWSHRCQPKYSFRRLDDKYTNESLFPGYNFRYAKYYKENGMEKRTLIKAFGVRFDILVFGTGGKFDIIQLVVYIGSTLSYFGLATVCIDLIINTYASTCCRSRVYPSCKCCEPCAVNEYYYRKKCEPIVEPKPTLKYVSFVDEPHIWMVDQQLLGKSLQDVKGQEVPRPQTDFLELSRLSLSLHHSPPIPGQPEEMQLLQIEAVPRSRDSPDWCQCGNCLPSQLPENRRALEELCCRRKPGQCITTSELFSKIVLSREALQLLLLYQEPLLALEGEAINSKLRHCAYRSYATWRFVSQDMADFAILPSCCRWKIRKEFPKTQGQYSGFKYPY
# [8] = Oral bioavailability in rat; type: ADME, organism-based; details: in vivo
# Rattus norvegicus [9] = test: Antiallodynic activity in rat L5-L6 spinal nerve ligation model of neuropathic pain assessed as inhibition of mechanical allodynia after chronic administration of vehicle twice daily for 4 days followed by acute dose of 100 umol/kg, po on day 5; type: functional; set-up: scale not given: the % may be the effect or the level left
# In short: (§2)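 Rats with L5-L6 spinal nerve ligation (Chung model) received vehicle (5% DMSO/PEG) or compound at 100 µmol/kg orally twice a day for four days. On day 5, vehicle or compound was given orally 1 h before von Frey testing for mechanical allodynia. Results are % effect ± SEM, N = 6 per group, with P vs the respective vehicle group.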
# Rattus norvegicus [10] = test: Antiallodynic activity in rat L5-L6 spinal nerve ligation model of neuropathic pain assessed as inhibition of mechanical allodynia at 100 umol/kg, po single administration; type: functional; set-up: scale not given: the % may be the effect or the level left
# In short: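 Chung-model rats (L5-L6 spinal nerve ligation) were given a single oral dose, with 5% DMSO/PEG as vehicle. Mechanical allodynia was read by von Frey testing and expressed as % effect ± SEM, N = 6 per group, compared with vehicle.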
# Rattus norvegicus [11] = test: Antiallodynic activity in rat L5-L6 spinal nerve ligation model of neuropathic pain assessed as inhibition of mechanical allodynia at 100 umol/kg, po administered twice daily for 4 days once on day 5; type: functional; set-up: scale not given: the % may be the effect or the level left; in short: as §2
# [12] = Selectivity for P2X7 receptor over potassium channel
# Sequence of P2Y purinoceptor 2 (Homo sapiens) (P41231 whole entry): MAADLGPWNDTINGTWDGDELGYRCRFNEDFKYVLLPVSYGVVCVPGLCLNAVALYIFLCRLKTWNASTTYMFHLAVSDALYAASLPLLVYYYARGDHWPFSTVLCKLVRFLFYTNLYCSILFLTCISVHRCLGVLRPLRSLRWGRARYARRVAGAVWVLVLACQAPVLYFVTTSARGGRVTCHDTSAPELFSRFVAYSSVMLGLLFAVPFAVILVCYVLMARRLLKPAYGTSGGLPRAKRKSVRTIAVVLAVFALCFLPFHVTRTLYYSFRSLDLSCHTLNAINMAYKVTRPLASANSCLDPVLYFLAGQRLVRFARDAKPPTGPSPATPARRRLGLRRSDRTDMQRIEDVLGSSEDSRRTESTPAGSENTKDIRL
Structure (SMILES),Activity (Rattus norvegicus [1]) [%],ED50 (Rattus norvegicus [1]) [µmol/kg],Activity [2],Activity [3],Activity [4],IC50 (P2X purinoceptor 7 [5]) [nM],bioavailability [6] [%],IC50 (P2X purinoceptor 7 [7]) [nM],further results
COc1ccc(CC(=O)NC(N/C(=N/C#N)Nc2ccccc2C)C(C)(C)C)cc1OC (stereo in doubt; 13),59,77,inactive,inactive,inactive,–,–,–,–
CC(C)(C)C(NC(=O)Cc1ccc(Cl)cc1)N/C(=N/C#N)Nc1cccc2ncccc12 (configuration not stated),68,55,–,–,–,10,66,6.31,–
COc1ccc(CC(=O)NC(N/C(=N/C#N)Nc2cc(C)ccc2C)C(C)(C)C)cc1OC (configuration not stated),–,–,inactive,inactive,inactive,–,–,–,–
Cc1ncccc1N/C(=N\C#N)NC(NC(=O)Cc1ccc(F)cc1)C(C)(C)C (configuration not stated),0,> 300,–,–,–,100,52,398,–
Cc1ncccc1NC(=NC(NC(=O)Cc1ccc(Cl)cc1)C(C)(C)C)NC#N (configuration not stated),–,–,–,–,–,31.6,54,39.8,bioavailability [8]: 36%
Cc1ncccc1N/C(=N\C#N)NC(NC(=O)Cc1ccc(Cl)cc1)C(C)(C)C (configuration not stated),82,38,inactive,inactive,inactive,–,–,–,Activity (Rattus norvegicus [9]): 44%; Activity (Rattus norvegicus [10]): 45%; Activity (Rattus norvegicus [11]): 61%
COc1ccc(CC(=O)NC(NC(=NC#N)Nc2ccccc2C)C(C)(C)C)cc1OC (stereo in doubt; 13),–,–,–,–,–,126,90,12.6,–
COc1ccc(CC(=O)NC(N/C(=N/C#N)Nc2cccc3ncccc23)C(C)(C)C)cc1OC (configuration not stated),65,41,inactive,inactive,inactive,39.8,79,–,–
CC(Cl)(Cl)C(NC(=O)c1ccc(Cl)cc1)N/C(=N/C#N)Nc1cccnc1Cl (configuration not stated),–,–,–,–,–,–,–,–,Selectivity ratio [12]: 100
COc1ncccc1N/C(=N\C#N)NC(NC(=O)c1ccc(Cl)cc1)C(C)(Cl)Cl (configuration not stated),–,–,–,–,–,–,–,–,Selectivity ratio [12]: 100
